ChEMBL document CHEMBL4406821, “Novel dual inhibitors targeting CDK4 and VEGFR2 synergistically suppressed cancer progression and angiogenesis” (Eur J Med Chem, 2019)
Calls of active or inactive are those of the source. No cut-off for these calls is given here.

Tests used:
[1] = target: Serine/threonine-protein kinase Nek2 (Homo sapiens) (UniProt P51955); experiment: Inhibition of recombinant human full length NEK2 at 1 uM using myelin basic protein as substrate incubated for 40 mins in presence of [gamma-33P]-ATP by scintillation counting method relative to control
[2] = target: Serine/threonine-protein kinase PRP4 homolog (Homo sapiens) (UniProt Q13523); experiment: Inhibition of recombinant human PRP4 (663 to end residues) at 1 uM using casein as substrate incubated for 40 mins in presence of [gamma-33P]-ATP by scintillation counting method relative to control
T47D = experiment: Induction of apoptosis in human T47D cells assessed as increase in early apoptotic cells at 20 to 40 nM incubated for 48 hrs by annexin V FITC and propidium iodide staining based flow cytometry; format: functional, cell-based
Method in brief: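 Annexin V-FITC/PI double staining with flow-cytometric readout. MDA-MB-231, T-47D, SiHa and HeLa cells were treated with graded concentrations for 48 h. MDA-MB-231 and T-47D were grown in DMEM and SiHa in 1640 medium, each with 10% FBS and 1% penicillin/streptomycin at 37°C under 5% CO2. Early- and late-stage apoptotic fractions were scored.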

HeLa = experiment: Induction of apoptosis in human HeLa cells assessed as decrease in Rb phosphorylation incubated for 48 hrs by Western blot analysis; format: functional, cell-based
Method in brief: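 Cells were treated for 48 h, washed three times with PBS, and lysed in RIPA buffer. Immunoblots used anti-Rb, anti-phospho-Rb, anti-Ki67 and anti-Bcl-2 (each 1:1000), with β-actin as loading control.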

HUVEC = experiment: Antiproliferative activity against HUVEC cells assessed as reduction in cell viability at 20 to 40 nM by CCK8 assay; format: functional, cell-based; settings: Homo sapiens, TDE = time-dependent effect
Method in brief: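 HUVECs, 3×10³ cells/well, kept in 1640 medium with 10% FBS at 37°C and 5% CO₂. Cells were treated at 20 or 40 nM or vehicle, and viability was read by CCK-8 (absorbance 450 nm) at 0, 12, 24, 36, 48, 60 and 72 h. Five replicates per sample.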

[3] = target: Ephrin type-B receptor 3 (Homo sapiens) (UniProt P54753); experiment: Inhibition of recombinant human EPhB3 (599 to 920 residues) at 1 uM using poly (Glu, Tyr) 4:1 as substrate incubated for 40 mins in presence of [gamma-33P]-ATP by scintillation counting method relative to control
MDA-MB-231 = experiment: Induction of cell cycle arrest in human MDA-MB-231 cells assessed as decrease in accumulation in S phase at 20 to 40 nM incubated for 36 hrs by propidium iodide staining based flow cytometry; format: functional
Method in brief: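 Cells were treated with graded concentrations for 36 h, then fixed overnight in 70% ice-cold ethanol at 4°C and resuspended in PBS. Staining used 50 µg/ml PI plus 5 µg/ml RNase at 37°C for 30 min. DNA content was analysed by FACS to give G0/G1, S and G2/M fractions.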

[4] = target: Protein kinase C gamma type (Homo sapiens) (UniProt P05129); experiment: Inhibition of recombinant human full length PKCgamma at 1 uM using histone H1 as substrate incubated for 40 mins in presence of [gamma-33P]-ATP by scintillation counting method relative to control
[5] = target: Serine/threonine-protein kinase TAO1 (Homo sapiens) (UniProt Q7L7X3); experiment: Inhibition of recombinant human TAO1 (1 to 327 residues) at 1 uM using myelin basic protein as substrate incubated for 40 mins in presence of [gamma-33P]-ATP by scintillation counting method relative to control
[6] = target: Serine/threonine-protein kinase DCLK2 (Homo sapiens) (UniProt Q8N568); experiment: Inhibition of recombinant human DCAMKL2 (376 to end residues) at 1 uM using KKLNRTLSFAEPG as substrate incubated for 40 mins in presence of [gamma-33P]-ATP by scintillation counting method relative to control
Method in brief: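 Tested at a single 1 uM in an outsourced commercial kinase-profiling panel, read as percent inhibition. Each value is the mean of two independent experiments.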

[7] = target: Tyrosine-protein kinase Srms (Homo sapiens) (UniProt Q9H3Y6); experiment: Inhibition of recombinant human SRMS at 1 uM incubated for 40 mins in presence of [gamma-33P]-ATP by scintillation counting method relative to control
[8] = MRT (0 to t) in Sprague-Dawley rat at 10 mg/kg, iv by HPLC-MS analysis; format: ADME, organism-based; settings: in vivo
[9] = target: Serine/threonine-protein kinase Sgk3 (Homo sapiens) (UniProt Q96BR1); experiment: Inhibition of recombinant human SGK3 (119 to end residues) at 1 uM using GRPRTSSFAEGKK as substrate incubated for 40 mins in presence of [gamma-33P]-ATP by scintillation counting method relative to control
[10] = target: RAF proto-oncogene serine/threonine-protein kinase (Homo sapiens) (UniProt P04049); experiment: Inhibition of recombinant human cRaf (306 to end residues) at 1 uM using unactive MEK1 as substrate incubated for 40 mins in presence of [gamma-33P]-ATP by scintillation counting method relative to control
[11] = Cmax in Sprague-Dawley rat at 10 mg/kg, iv by HPLC-MS analysis; format: ADME, organism-based; parameters: dose 10 mg/kg, route intravenous; settings: in vivo
Method in brief: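 Rats fitted with jugular vein catheters for serial blood sampling. Compound dissolved in saline with 5% (v/v) DMSO and given as a single 10 mg/kg dose iv or po after an overnight fast, n = 5 per group. Plasma isolated at once and measured by HPLC with tandem MS detection. Parameters derived by noncompartmental fitting.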

[12] = Toxicity in BALB/c mouse assessed as effect on blood parameter by measuring monocytes content at 40 mg/kg, po administered once two days for 4 times by hematology analyzer; settings: in vivo
[13] = target: Ephrin type-B receptor 1 (Homo sapiens) (UniProt P54762); experiment: Inhibition of recombinant human EPhB1 (564 to end residues) at 1 uM using KVEKIGEGTYGVVYK as substrate incubated for 40 mins in presence of [gamma-33P]-ATP by scintillation counting method relative to control
[14] = MRT (0 to t) in Sprague-Dawley rat at 10 mg/kg at 10 mg/kg, po by HPLC-MS analysis; format: ADME, organism-based; settings: in vivo
[15] = tested on: Serine/threonine-protein kinase Chk2 (Homo sapiens), O96017 [I157T]; experiment: Inhibition of recombinant human CHK2 I157T mutant (5 to end residues) at 1 uM using KKKVSRSGLYRSP as substrate incubated for 40 mins in presence of [gamma-33P]-ATP by scintillation counting method relative to control
Method in brief: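 Kinase panel profiling at 1 μM performed by Eurofins KinaseProfiler; percent inhibition reported as mean of two independent experiments.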

[16] = target: Proto-oncogene tyrosine-protein kinase receptor Ret (Homo sapiens) (UniProt P07949); experiment: Inhibition of recombinant human RET (658 to end residues) at 1 uM using KKKSPGEYVNIEFG as substrate incubated for 40 mins in presence of [gamma-33P]-ATP by scintillation counting method relative to control

Sequence of Serine/threonine-protein kinase Sgk3 (Homo sapiens) (Q96BR1 whole entry): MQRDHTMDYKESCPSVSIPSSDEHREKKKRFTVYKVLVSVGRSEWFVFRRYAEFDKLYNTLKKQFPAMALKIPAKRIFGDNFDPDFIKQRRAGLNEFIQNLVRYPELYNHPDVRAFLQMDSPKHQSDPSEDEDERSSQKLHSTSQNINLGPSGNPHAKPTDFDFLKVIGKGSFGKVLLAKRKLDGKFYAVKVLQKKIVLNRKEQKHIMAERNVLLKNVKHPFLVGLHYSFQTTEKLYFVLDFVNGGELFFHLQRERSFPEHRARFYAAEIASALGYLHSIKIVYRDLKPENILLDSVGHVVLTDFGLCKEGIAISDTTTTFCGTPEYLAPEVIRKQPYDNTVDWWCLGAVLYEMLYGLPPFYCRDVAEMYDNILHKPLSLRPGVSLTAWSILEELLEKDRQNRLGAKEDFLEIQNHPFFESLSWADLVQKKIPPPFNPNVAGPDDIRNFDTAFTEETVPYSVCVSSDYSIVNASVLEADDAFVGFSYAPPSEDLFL
Sequence of Serine/threonine-protein kinase Chk2 (Homo sapiens), O96017 [I157T] (O96017 whole entry I157T): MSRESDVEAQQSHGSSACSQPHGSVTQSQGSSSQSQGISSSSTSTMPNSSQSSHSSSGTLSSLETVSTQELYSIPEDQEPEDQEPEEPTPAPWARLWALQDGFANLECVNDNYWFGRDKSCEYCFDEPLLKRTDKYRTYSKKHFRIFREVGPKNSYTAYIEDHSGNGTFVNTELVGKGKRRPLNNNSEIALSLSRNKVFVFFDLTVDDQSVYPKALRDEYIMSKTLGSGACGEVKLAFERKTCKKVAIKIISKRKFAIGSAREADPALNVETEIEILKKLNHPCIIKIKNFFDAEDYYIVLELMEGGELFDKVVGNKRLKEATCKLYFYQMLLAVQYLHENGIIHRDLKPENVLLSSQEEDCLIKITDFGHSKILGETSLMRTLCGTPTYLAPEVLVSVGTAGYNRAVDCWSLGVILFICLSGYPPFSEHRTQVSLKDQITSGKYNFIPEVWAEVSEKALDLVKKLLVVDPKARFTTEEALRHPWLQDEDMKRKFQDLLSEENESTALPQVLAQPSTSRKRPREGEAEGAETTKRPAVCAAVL
Sequence of Ephrin type-B receptor 1 (Homo sapiens) (P54762 whole entry): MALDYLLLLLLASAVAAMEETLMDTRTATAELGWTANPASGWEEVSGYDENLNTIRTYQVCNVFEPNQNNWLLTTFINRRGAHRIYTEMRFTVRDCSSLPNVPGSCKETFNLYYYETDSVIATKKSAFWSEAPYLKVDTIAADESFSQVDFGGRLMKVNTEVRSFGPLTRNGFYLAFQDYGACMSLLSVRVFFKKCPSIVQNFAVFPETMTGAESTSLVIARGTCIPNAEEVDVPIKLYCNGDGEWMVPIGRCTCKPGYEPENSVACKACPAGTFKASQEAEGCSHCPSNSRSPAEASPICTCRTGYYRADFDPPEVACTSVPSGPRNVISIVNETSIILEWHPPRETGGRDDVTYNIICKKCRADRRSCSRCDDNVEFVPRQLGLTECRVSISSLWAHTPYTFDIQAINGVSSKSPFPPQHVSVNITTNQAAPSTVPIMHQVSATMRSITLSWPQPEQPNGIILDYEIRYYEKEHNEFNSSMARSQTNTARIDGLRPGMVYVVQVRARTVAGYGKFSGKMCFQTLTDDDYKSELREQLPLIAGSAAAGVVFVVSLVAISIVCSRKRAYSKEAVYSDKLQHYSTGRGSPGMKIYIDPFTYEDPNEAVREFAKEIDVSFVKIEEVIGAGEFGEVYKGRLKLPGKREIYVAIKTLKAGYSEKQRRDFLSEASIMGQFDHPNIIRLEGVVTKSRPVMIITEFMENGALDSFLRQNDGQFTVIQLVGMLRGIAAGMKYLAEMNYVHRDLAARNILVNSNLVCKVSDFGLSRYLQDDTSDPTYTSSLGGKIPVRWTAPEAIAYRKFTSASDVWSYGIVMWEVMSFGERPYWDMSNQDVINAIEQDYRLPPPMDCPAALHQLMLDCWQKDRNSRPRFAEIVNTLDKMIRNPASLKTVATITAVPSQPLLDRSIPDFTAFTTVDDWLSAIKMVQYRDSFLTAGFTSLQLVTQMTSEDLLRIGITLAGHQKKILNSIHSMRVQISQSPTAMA
Sequence of Serine/threonine-protein kinase TAO1 (Homo sapiens) (Q7L7X3 whole entry, the tested form may be a part): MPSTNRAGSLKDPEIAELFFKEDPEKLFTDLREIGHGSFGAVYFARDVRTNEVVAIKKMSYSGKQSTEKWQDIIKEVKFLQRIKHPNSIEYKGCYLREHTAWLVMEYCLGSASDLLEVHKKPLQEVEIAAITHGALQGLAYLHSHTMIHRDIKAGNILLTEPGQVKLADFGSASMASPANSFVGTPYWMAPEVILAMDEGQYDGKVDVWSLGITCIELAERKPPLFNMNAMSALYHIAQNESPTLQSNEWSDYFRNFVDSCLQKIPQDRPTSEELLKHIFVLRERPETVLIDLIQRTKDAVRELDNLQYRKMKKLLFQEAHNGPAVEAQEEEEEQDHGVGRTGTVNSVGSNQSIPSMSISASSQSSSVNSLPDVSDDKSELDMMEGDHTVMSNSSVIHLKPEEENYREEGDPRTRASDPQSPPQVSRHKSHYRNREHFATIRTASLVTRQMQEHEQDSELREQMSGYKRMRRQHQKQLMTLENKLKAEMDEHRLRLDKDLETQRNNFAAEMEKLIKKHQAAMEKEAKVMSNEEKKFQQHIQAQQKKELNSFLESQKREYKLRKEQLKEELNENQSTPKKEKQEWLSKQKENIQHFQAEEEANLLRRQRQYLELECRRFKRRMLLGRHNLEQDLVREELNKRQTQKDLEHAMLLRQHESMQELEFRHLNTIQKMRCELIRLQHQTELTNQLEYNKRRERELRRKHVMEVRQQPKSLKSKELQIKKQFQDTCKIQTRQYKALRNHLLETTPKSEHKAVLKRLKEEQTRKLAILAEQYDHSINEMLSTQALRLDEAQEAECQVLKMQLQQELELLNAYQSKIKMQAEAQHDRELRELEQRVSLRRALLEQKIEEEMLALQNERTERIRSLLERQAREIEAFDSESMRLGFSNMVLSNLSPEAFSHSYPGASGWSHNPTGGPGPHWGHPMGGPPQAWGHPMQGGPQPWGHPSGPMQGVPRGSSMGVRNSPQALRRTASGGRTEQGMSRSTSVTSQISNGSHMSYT
Sequence of Serine/threonine-protein kinase Nek2 (Homo sapiens) (P51955 whole entry): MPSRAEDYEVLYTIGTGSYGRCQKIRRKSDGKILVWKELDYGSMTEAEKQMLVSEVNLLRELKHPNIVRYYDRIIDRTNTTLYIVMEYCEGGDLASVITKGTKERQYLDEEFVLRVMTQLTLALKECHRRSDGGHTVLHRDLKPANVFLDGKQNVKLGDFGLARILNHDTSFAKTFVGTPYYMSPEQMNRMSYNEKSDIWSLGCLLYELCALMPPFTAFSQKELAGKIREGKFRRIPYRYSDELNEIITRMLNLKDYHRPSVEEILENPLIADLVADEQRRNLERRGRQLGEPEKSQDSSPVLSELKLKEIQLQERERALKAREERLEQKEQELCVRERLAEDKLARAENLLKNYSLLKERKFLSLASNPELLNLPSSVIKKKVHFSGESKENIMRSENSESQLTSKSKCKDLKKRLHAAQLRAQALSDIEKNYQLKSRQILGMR
Sequence of Serine/threonine-protein kinase PRP4 homolog (Homo sapiens) (Q13523 whole entry): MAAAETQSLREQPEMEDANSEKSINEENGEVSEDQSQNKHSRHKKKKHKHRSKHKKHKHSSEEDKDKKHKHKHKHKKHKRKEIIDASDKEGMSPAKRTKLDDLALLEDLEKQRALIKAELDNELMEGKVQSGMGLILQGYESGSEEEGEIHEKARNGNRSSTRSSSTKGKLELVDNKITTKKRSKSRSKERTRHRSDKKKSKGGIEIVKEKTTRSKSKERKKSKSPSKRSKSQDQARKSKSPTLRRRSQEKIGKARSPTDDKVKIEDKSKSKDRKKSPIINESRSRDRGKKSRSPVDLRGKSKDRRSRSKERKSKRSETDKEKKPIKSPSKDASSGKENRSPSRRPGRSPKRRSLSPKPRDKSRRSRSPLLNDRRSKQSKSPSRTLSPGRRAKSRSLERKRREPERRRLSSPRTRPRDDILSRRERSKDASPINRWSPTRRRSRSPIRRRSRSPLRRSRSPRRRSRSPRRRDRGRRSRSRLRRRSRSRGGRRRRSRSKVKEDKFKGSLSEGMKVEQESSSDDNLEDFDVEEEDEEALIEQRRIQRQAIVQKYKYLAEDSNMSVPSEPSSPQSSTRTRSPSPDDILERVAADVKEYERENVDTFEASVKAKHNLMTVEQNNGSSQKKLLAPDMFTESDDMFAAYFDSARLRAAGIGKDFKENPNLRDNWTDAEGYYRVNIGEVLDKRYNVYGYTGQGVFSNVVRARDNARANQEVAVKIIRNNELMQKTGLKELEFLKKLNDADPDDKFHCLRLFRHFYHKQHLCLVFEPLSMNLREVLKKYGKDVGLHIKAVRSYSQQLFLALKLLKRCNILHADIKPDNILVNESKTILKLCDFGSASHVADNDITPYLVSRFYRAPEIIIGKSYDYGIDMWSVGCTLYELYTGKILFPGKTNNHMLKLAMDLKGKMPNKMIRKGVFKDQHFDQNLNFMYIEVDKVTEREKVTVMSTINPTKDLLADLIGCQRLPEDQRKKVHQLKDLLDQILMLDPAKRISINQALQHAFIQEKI
Sequence of Tyrosine-protein kinase Srms (Homo sapiens) (Q9H3Y6 whole entry): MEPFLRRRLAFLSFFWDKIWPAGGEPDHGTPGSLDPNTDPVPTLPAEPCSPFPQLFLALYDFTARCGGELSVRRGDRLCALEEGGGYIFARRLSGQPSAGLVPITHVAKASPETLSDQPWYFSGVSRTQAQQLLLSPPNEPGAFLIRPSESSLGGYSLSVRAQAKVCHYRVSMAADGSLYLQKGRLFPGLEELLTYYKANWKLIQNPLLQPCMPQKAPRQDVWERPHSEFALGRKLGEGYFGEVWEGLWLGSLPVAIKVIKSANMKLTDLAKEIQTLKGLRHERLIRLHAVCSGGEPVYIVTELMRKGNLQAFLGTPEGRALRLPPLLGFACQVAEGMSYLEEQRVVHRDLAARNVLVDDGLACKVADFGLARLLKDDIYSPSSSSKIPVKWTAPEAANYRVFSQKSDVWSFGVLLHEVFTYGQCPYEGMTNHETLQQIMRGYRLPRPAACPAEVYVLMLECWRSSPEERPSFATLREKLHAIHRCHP

With `Cc1ccc(NC(=O)C2(C(=O)Nc3ccc(Nc4ncc(F)c(-c5cc(F)c6nc(C)n(C(C)C)c6c5)n4)cc3)CC2)cc1` the inhibition [1] was 57%, the inhibition [2] was 48% and the Activity (T47D) was “Active”. For the same molecule, the Activity (HeLa) was “Dose-dependent effect”, the inhibition (HUVEC) was “Tde” and the inhibition [3] was 2%. The Activity (MDA-MB-231) was “Active”, the inhibition [4] was 23% and the inhibition [5] was 2%. It also gave an inhibition [6] of 0%, an inhibition [7] of 4% and an MRT last [8] of 2 h. It also gave an inhibition [9] of 11%, an inhibition [10] of 31% and a Cmax [11] of 7000 ng/mL. The Activity [12] was “Non-Toxic”, the inhibition [13] was 66% and the MRT last [14] was 4 h. For the same molecule, the inhibition [15] was 24% and the inhibition [16] was 27%.
